Data set [1] can be described thus: Therapeutic index was measured as concentration required to cause 50% death of uninfected MT-4- cells to IC50 concentration required to inhibit syncytia formation by 50% in HIV-1 infected MT-4 cells. Format: cell-based, MT4. The following applies: human, uninfected MT-4 cells and HIV-1 infected MT-4 cells; read-out: TI. Put shortly:
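Ratio of ID50 to IC50. ID50: uninfected MT-4 cells (2 × 10⁵), three replicate cultures, with graded analogue concentrations; viability by trypan blue exclusion 6 days after drug addition; ID50 is the concentration killing 50% of cells. IC50: 50% inhibition of syncytia in HIV-1-infected MT-4 cells (1 h infection, 37 °C), scored microscopically at day 5.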

The test system of data set [2] is MT4. Description: (§1) Concentration required to inhibit syntica formation by 50% in HIV-1 infected MT-4 cells. It counts as functional, cell-based. Conditions: Homo sapiens. A digest of the protocol:
(§2)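 MT-4 cells (3 × 10⁵) infected with diluted HIV-1 for 1 h at 37 °C, washed three times, then cultured with inhibitor. Syncytia were counted by inverted light microscopy 5 days post-infection. IC50 was the concentration giving 50% inhibition of syncytia formation without cell toxicity.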

The subject of data set [3] is MT4. The description is as §1. Format: ADME, cell-based. Conditions: Homo sapiens. Put shortly:
as §2

SMILES strings stand for the structures.

This note sets out measurements from ChEMBL document CHEMBL1127576, “Inhibition of human immunodeficiency virus type 1 replication by phosphonoformate- and phosphonoacetate-2',3'-dideoxy-3'-thiacytidine conjugates” (J Med Chem, 1994).

As to `Nc1ccn(C2CSC(COP(=O)(O)C(=O)O)O2)c(=O)n1` (stereo unspecified), the selectivity ratio in data set [1] was 10. In data set [2], this molecule registered an IC50 of 100 µM.
In the same order, the values of `Nc1ccn(C2CSC(COC(=O)CP(=O)(O)O)O2)c(=O)n1` (stereo unspecified) are 300 and 1 µM.
The corresponding values for `CC(=O)Nc1ccn(C2CSC(COC(=O)P(=O)(O)O)O2)c(=O)n1` (stereo unspecified) are 500 and 0.2 µM.
For the molecule `CCOP(=O)(CC(=O)Nc1ccn(C2CSC(CO)O2)c(=O)n1)OCC` (stereo unspecified), the selectivity ratio in data set [1] was 100. In data set [2], half-maximal inhibition (IC50) required 5 µM.
Turning to `CCOP(=O)(CC(=O)OCC1OC(n2ccc(N)nc2=O)CS1)OCC` (stereo unspecified), the selectivity ratio in data set [1] was 50. Half-maximal inhibition in data set [2] (IC50) was put at 10 µM.
For the molecule `O=C(CP(=O)(O)O)Nc1ccn(C2CSC(CO)O2)c(=O)n1` (stereo unspecified), the selectivity ratio in data set [1] is 10. For the same molecule, the IC50 in data set [3] was found to be 100 µM.
`CCOP(=O)(OCC)C(=O)OCC1OC(n2ccc(NC(C)=O)nc2=O)CS1` (stereo unspecified): the selectivity ratio in data set [1] was 350. The molecule also yielded an IC50 in data set [2] of 0.3 µM.
The corresponding values for `Nc1ccn([C@@H]2CS[C@H](CO)O2)c(=O)n1` [LAMIVUDINE] are 1000 and 0.1 µM.

By IC50 is commonly meant the concentration that gives 50% inhibition. The low end stands for greater potency in that assay, the high end for weaker potency in that assay.
